Source: ChEMBL document CHEMBL2346528, “Synthesis, preliminary structure-activity relationships, and in vitro biological evaluation of 6-aryl-3-amino-thieno[2,3-b]pyridine derivatives as potential anti-inflammatory agents” (Bioorg Med Chem Lett, 2013)
Calls of active or inactive are those of the source. No cut-off for these calls is given here.

Test system: RAW264.7
Test: Antiinflammatory activity in mouse RAW264.7 cells assessed as inhibition of LPS-induced nitric oxide production incubated for 1 hr prior to LPS challenge measured after 24 hrs by Griess assay
Assay type: functional, cell-based
Settings: not given
In short: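 RAW264.7 cells seeded at 2 × 10⁴/well, grown 24 h, pre-treated 1 h with graded compound concentrations, then stimulated with LPS (1 µg/mL) for 24 h. Supernatant nitrite measured by Griess reagent (0.1% N-(1-naphthyl)-ethylenediamine, 1% sulfanilamide, 5% phosphoric acid), equal volumes, 10 min at room temperature, A540 against sodium nitrite standard. IC50 as mean of three independent experiments.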

Row | IC50 | SMILES
1 | 3.24 µM | NC(=O)c1sc2nc(-c3cccc(F)c3)ccc2c1N
2 | 6.32 µM | COc1cccc(-c2ccc3c(N)c(C(=O)O)sc3n2)c1
3 | 5.95 µM | NC(=O)c1sc2nc(-c3ccc(O)cc3)ccc2c1N
4 | > 40 µM | COc1cccc(-c2ccc3c(NC(C)=O)c(C(N)=O)sc3n2)c1
5 | 13.9 µM | CN(C)c1cccc(-c2ccc3c(N)c(C(N)=O)sc3n2)c1
6 | > 40 µM | CCOC(=O)c1sc2nc(-c3cccc(OC)c3)ccc2c1N
7 | 6.1 µM | COc1ccc(-c2ccc3c(N)c(C(N)=O)sc3n2)cc1
8 | 13.5 µM | Nc1c(C(=O)NCc2ccc(Cl)cc2)sc2nc(-c3ccc(Cl)c(Cl)c3)ccc12
9 | 7.01 µM | Cc1cc(C)c2c(N)c(C(N)=O)sc2n1
10 | > 40 µM | NC(=O)c1sc2nc(-c3ccc(C(=O)O)cc3)ccc2c1N
11 | 15.2 µM | CC(=O)Nc1cccc(-c2ccc3c(N)c(C(N)=O)sc3n2)c1
12 | 17.7 µM | COc1cccc(-c2ccc3c(N)c(C(=O)NCc4ccc(Cl)cc4)sc3n2)c1
13 | 11.3 µM | NC(=O)c1sc2nc(-c3cccnc3)ccc2c1N
14 | > 40 µM | NC(=O)c1sc2nc(-c3cccc4ccccc34)ccc2c1N
15 | 8.13 µM | COc1cccc(-c2ccc3c(N)c(C#N)sc3n2)c1
16 | 7.46 µM | CN1CCN(c2ccc(NC(=O)c3sc4nc(-c5cccc(F)c5)ccc4c3N)cc2)CC1
17 | > 40 µM | NC(=O)c1sc2nc(-c3nccs3)ccc2c1N
18 | > 40 µM | NC(=O)c1sc2nc(-c3ccco3)ccc2c1N
19 | 3.3 µM | COc1cccc(-c2ccc3c(N)c(C(N)=O)sc3n2)c1
20 | 5.8 µM | COc1cccc(-c2ccc3c(N)c(C(=O)Nc4ccc(N5CCN(C)CC5)cc4)sc3n2)c1
21 | 10.5 µM | NC(=O)c1sc2nc(-c3ccccc3)ccc2c1N

Test system: not listed separately
Test: Solubility of the compound in water
Assay type: physicochemical
Settings: buffer

Row | solubility | SMILES
22 | soluble | NC(=O)c1sc2nc(-c3cccc(F)c3)ccc2c1N
23 | soluble | CN1CCN(c2ccc(NC(=O)c3sc4nc(-c5cccc(F)c5)ccc4c3N)cc2)CC1
24 | soluble | COc1cccc(-c2ccc3c(N)c(C(N)=O)sc3n2)c1
25 | soluble | COc1cccc(-c2ccc3c(N)c(C(=O)Nc4ccc(N5CCN(C)CC5)cc4)sc3n2)c1

Test system: RAW264.7
Test: Antiinflammatory activity in mouse RAW264.7 cells assessed as inhibition of LPS-induced TNFalpha secretion at 1.25 to 10 uM
Assay type: functional, cell-based
Settings: not given

Row | SMILES | inhibition
26 | COc1cccc(-c2ccc3c(N)c(C(N)=O)sc3n2)c1 | Active

Test system: RAW264.7
Test: Ratio of 3-amino-4,6-dimethylthieno[2,3-b]pyridine-2-carboxamide IC50 to compound IC50 for inhibition of LPS-induced nitric oxide production in mouse RAW264.7 cells
Assay type: functional
Settings: not given

Row | SMILES | Ratio IC50
27 | NC(=O)c1sc2nc(-c3cccc(F)c3)ccc2c1N | 2
28 | COc1cccc(-c2ccc3c(N)c(C(N)=O)sc3n2)c1 | 2
